The record followed here is PubChem BioAssay AID463191 (Sanford-Burnham Center for Chemical Genomics, 2010).

Usually IC50 stands for the midpoint of a concentration-inhibition curve.

Molecules are shown by their SMILES. Activity calls are given as the source filed them.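 How the source made its calls: active means compounds whose mean IC50 across repeat dose response tests falls below a set limit; inactive means the rest.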

For the experiment, the system named is AML12 mouse hepatocytes, BODIPY lipid droplet imaging. The experiment can be described thus: potency against lipid droplet buildup in liver cells – imaging, AML12 mouse hepatocytes, high-content, dose response (AID 463191). Conditions: cells loaded with 100 µM oleic acid. Summed up: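 test system = mouse AML12 hepatocytes | also added = oleic acid, 100 µM | doses = Seven-point series from 32 to 0.5 µM, 0.32% DMSO | schedule = cells grown about 20 h at 37 °C, then overnight compound exposure | measure = IC50 from per-cell lipid droplet intensity | benchmarks = 5 µM Triacsin-C | replication = duplicate points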
Turning to `CCn1cc(CCCC(=O)NCc2ccccc2OC)c2ccccc21`, the IC50 was 4000 nM.
For `CCCOc1ccc(/C=N/Nc2ccccc2[N+](=O)[O-])c(OCCC)c1` the value was under 500 nM.
With `O=C(Cc1cccc2ccccc12)Nc1nc(-c2cccc([N+](=O)[O-])c2)cs1` the figure was 4300 nM; with `CCOc1ccc(CCNC(=O)C2(c3ccccc3)CC2)cc1OCC`, 3910 nM; with `CCOc1ccc(C(=O)OCC(=O)Nc2cc(C)on2)cc1OCC`, 1800 nM.
Regarding `CC1CCN(C2=C(NS(=O)(=O)c3ccc(Br)cc3)C(=O)c3ccccc3C2=O)CC1`, the IC50 was 703 nM.
With `CC1=C(C(=O)NC2CCCc3c2cnn3-c2cccc(C)c2C)OCCO1` (stereo not drawn) the figure was 11800 nM (inactive); with `CCOc1ccc(CCNC(=O)CS(=O)Cc2nc(-c3ccc(OC)c(OC)c3)oc2C)cc1OCC` (stereo not drawn), 7640 nM (inactive); with `COc1ccc(C2(c3ccc(OC)cc3)NC(=O)N(CC(=O)Nc3cc(C)ccc3OC)C2=O)cc1`, under 500 nM.
With `COc1ccc(/C=C(\NC(=O)c2ccc(OCC(C)C)cc2)C(=O)OCc2ccco2)cc1` the figure was 2710 nM.
With `CCCOc1ccc(C(=O)OCC(=O)NCCc2ccc(OCC)c(OCC)c2)cc1OC` the figure was 593 nM; with `Cc1cccc(C(C(=O)NC2CCCC2)N(C(=O)c2csnn2)C2CCCC2)c1` (stereo not drawn), 23900 nM (inactive); with `Cc1cc(N2CCOCC2)n2nc(C)c(-c3ccccc3Cl)c2n1`, 1050 nM.
With `COc1ccc(C2(c3ccc(OC)cc3)NC(=O)N(CC(=O)Nc3ccc(OC)c(OC)c3)C2=O)cc1`, the IC50 was 6860 nM (inactive).
For the molecule `CCOc1ccccc1NC(=O)C1CCN(C(=O)NCc2ccccc2)CC1`, the IC50 was under 500 nM.
With `C/C(=N\Nc1ccc(S(=O)(=O)Nc2ccccc2)cc1[N+](=O)[O-])c1ccc(N2CCOCC2)cc1` the figure was 1280 nM; with `CCOc1ccc(CCNC(=O)CN2C(=O)c3cccnc3Oc3ccc(C)cc32)cc1OCC`, under 500 nM; with `CCOc1ccccc1Nc1nnc(SCC(=O)Nc2nc(-c3ccc(OC)cc3)cs2)s1`, 1020 nM.
As to `CCCc1nc2ccccc2c(C(=O)OC(C)C(=O)NCc2ccc3c(c2)OCO3)c1CC` (stereo not drawn), the IC50 was 1970 nM.
Consider `COc1ccc(C(=O)NC2CCCc3c2cnn3-c2cccc(C)c2C)o1` (stereo not drawn), for which the IC50 is 2560 nM.
With `CCOc1ccc(CCNC(=O)CS(=O)Cc2nc(-c3ccc(OC)cc3)oc2C)cc1OCC` (stereo not drawn) the figure was 2110 nM; with `COc1cccc(C(=O)NC2CCCc3c2cnn3-c2cc(C)cc(C)c2)c1` (stereo not drawn), 2060 nM.
For `Cc1ccc(-n2nc3c(=O)n(CC(=O)NC(C)CCc4ccccc4)nc(C)c3c2C)cc1` (stereo not drawn) the value was 581 nM; for `CC(C)Oc1ccc(C(=O)OC(C)C(=O)Nc2nc(-c3cccc([N+](=O)[O-])c3)cs2)cc1` (stereo not drawn), 866 nM; for `COC(=O)/C(=C/c1ccc2c(c1)c1ccccc1n2C)NC(=O)c1ccccc1`, 4240 nM.
For `O=C(NC1CCCc2c1cnn2-c1cc(F)cc(F)c1)c1ccccn1` (stereo not drawn) the value was 1550 nM; for `COc1ccc(C(C(=O)NC(C)(C)C)N(Cc2cccs2)C(=O)CCC(=O)Nc2cc(C)on2)cc1` (stereo not drawn), 4160 nM.
Regarding `COc1ccccc1NS(=O)(=O)c1ccc(N/N=C/c2c(C)nn(-c3ccccc3)c2N2CCCC2)c([N+](=O)[O-])c1`, the IC50 was under 500 nM.
With `CCNC(=S)N1CCc2cc(OC)c(OC)cc2C1COc1ccccc1OC` (stereo not drawn) the figure was 3770 nM.
As to `CCC(C)(C)NC(=O)C(c1ccc(OC)cc1)N(CC1CCCO1)C(=O)CCC(=O)Nc1cc(C)on1` (stereo not drawn), the IC50 is 3440 nM.
Regarding `CCOc1ccc(CCNC(=O)Cn2cccc2C(=O)c2ccccc2C)cc1OCC`, the IC50 was 867 nM.
With `CCOc1ccccc1NC(=O)CCCNC(=O)c1ccc(Cl)cc1` the figure was 10700 nM (inactive); with `COc1ccc(CCNC(=O)c2ccc(CNc3nc(=S)[nH]c4ccccc34)cc2)cc1OC`, 1280 nM; with `CCCc1cc(N2CCOCC2)n2nc(C)c(-c3ccccc3)c2n1`, under 500 nM.
For `CCOc1ccc(CCNC(=O)CCc2nnc3ccc(N4CCCCC4)nn23)cc1OCC`, the IC50 is 582 nM.
As to `CCOc1ccc(CCNC(=O)CN2C(=O)NC(CCSC)C2=O)cc1OCC` (stereo not drawn), the IC50 is 1260 nM.
`COc1ccc(C(=O)OC(C)C(=O)NC(C)CCc2ccccc2)cc1OC` (stereo not drawn): the IC50 was 2560 nM.
For the molecule `Cc1sc(NC(=O)Cc2ccc3c(c2)OCO3)nc1-c1ccc2c(c1)CCN2C(=O)c1ccccc1F`, the IC50 is 1790 nM.
For `CCOc1ccc(CCNC(=O)c2c(C)nn(-c3ccccc3)c2Cl)cc1OCC` the value was 7560 nM (inactive); for `FC(F)Oc1ccc(-c2csc(NNC3=NCCCCC3)n2)cc1`, 916 nM; for `CCOc1ccccc1NC(=O)N1CCC(C(=O)c2ccc(F)cc2)CC1`, 4480 nM.
For `CCOc1ccc(C2=NNC(c3cccs3)=Nc3ccc(OC)cc32)cc1OCC` the value was 8700 nM (inactive); for `CCOc1ccc(CCNC(=O)Cn2c(-c3nonc3N)nc3ccccc32)cc1OCC`, 580 nM; for `COc1ccc(Cl)cc1NC(=O)CN(C)C(=O)CCCc1c[nH]c2ccccc12`, 2300 nM.
For `COc1ccc(C(=O)OC(C)C(=O)NC(C)CCc2ccccc2)cc1[N+](=O)[O-]` (stereo not drawn), the IC50 was 549 nM.
For `COc1ccc(C(C(=O)NC2CCCC2)N(CCC(C)C)C(=O)CCC(=O)Nc2cc(C)on2)cc1` (stereo not drawn) the value was 5900 nM (inactive).
As to `CCOc1ccc(-c2csc(NNC3=NCCCCC3)n2)cc1`, the IC50 was 1220 nM.
For `CC(=O)c1cccc(N=Nc2c(-c3ccccc3)[nH]n(-c3ccccc3)c2=O)c1` the value was 633 nM; for `CC1CCCN(C(=O)c2ccc3c(c2NCCO)C(=O)c2ccccc2C3=O)C1` (stereo not drawn), 765 nM.
`CCCc1ccc(-c2csc(NC(=O)Cc3cccs3)n2)cc1`: the IC50 is 1480 nM.
With `CCCCN(C(=O)CCC(=O)Nc1cc(C)on1)C(C(=O)NC1CCCC1)c1ccc(OCC)cc1` (stereo not drawn) the figure was 4070 nM; with `CC(=O)Nc1ccc(-c2csc(NC(=O)Cc3ccccc3F)n2)cc1`, 5100 nM (inactive); with `CCOc1cc2c(cc1OCC)C(c1ccc(OC)cc1)N(c1ccccc1)C(=O)C2` (stereo not drawn), > 32000 nM (inactive).
For `CCOC(=O)c1cc(CC)sc1NC(=O)C1CC(=O)NN1Cc1ccccc1` (stereo not drawn) the value was 573 nM.
With `CC(C)COc1cccc(-c2cc(C(=O)Nc3ccon3)c3ccccc3n2)c1` the figure was 3830 nM; with `COc1ncccc1C(=O)NC1CCCc2c1cnn2-c1ccc(C)c(C)c1` (stereo not drawn), 3440 nM.
Take `CCn1cc(CCCC(=O)NCc2cccc(OC)c2)c2ccccc21`: the IC50 is 6430 nM (inactive).
For the molecule `CC(C)c1ccc(NC(=O)CSc2nc3ccccc3nc2N2CCCC2)cc1`, the IC50 was 2080 nM.
For `COCCNC(=S)N1CCc2cc(OC)c(OC)cc2C1COc1cc(C)cc(C)c1` (stereo not drawn) the value was 4080 nM; for `CCc1ccc(NC(=O)CNC(=O)[C@@H]2Cc3ccccc3CN2C(=O)OC(C)(C)C)cc1`, 5020 nM (inactive); for `CCOc1ccccc1NC(=O)N1CCCC1C(=O)Nc1ccc(-n2cnnn2)c(C)c1` (stereo not drawn), 1420 nM.
With `COc1ccc(Cl)cc1NC(=O)CN1C(=O)NC2(CCCC2)C1=O` the figure was 4270 nM; with `CCOc1ccc(CCNC(=O)c2cc(-c3ccccc3)c(N3CCOCC3)s2)cc1OCC`, under 500 nM.
For `Cc1cc(N2CCOCC2)n2nc(C)c(-c3ccc(Cl)cc3)c2n1` the value was 1310 nM; for `COc1ccc(NC(=O)[C@H](C)NC(=O)[C@@H]2Cc3ccccc3CN2C(=O)OC(C)(C)C)cc1`, 7120 nM (inactive); for `CCCCOc1ccc(/C=C/C(=O)OCC(=O)c2c(N)n(C)c(=O)n(C)c2=O)cc1OCC`, 28800 nM (inactive).
`Cc1ccc(CNC(=O)c2ccc(N3CCC4(CC3)CC(c3ccccc3)=NO4)c(NC(=O)c3ccc(Br)cc3)c2)cc1`: the IC50 is under 500 nM.
Take `COCc1ccc(C(=O)NC2CCCc3c2cnn3-c2ccc(C)c(C)c2)o1` (stereo not drawn): the IC50 is 2440 nM.
For `COc1ccc(CCNC(=O)c2cc(-c3ccccc3)c(N3CCOCC3)s2)c(OC)c1OC` the value was under 500 nM.
With `C=CCOc1ccc(-c2nc3c(c(=O)[nH]c(=O)n3Cc3ccccc3)n2CCCOC)cc1` the figure was 2980 nM.
With `CCOc1ccc(CCNC(=O)CCNS(=O)(=O)c2ccc(Br)cc2)cc1OCC` the figure was 3650 nM; with `CCCCCCn1c(SCC(=O)Nc2cc(C)on2)nc2ccccc2c1=O`, 750 nM.
Consider `CCOc1ccc(CCNC(=O)COC(=O)c2cc([N+](=O)[O-])ccc2N2CCOCC2)cc1OCC`, for which the IC50 was 3000 nM.
With `O=C(NC1CCCc2c1cnn2-c1ccccc1F)c1ccccn1` (stereo not drawn) the figure was > 32000 nM (inactive).
With `CCOc1ccc(CCNC(=O)CCS(=O)(=O)c2ccc(C)cc2)cc1OCC` the figure was 1850 nM.
For `COc1ccc(CN(C)C(=O)CNC(=O)Cc2cccc3ccccc23)c(OC)c1OC` the value was 4550 nM.
Regarding `CCOc1ccc(CCNC(=O)CCc2nnc3ccc(N4CCCC4)nn23)cc1OCC`, the IC50 was 1810 nM.
For `CCCCNC(=O)c1ccc2c(c1)N(C)C(=O)c1ccccc1S2` the value was 6880 nM (inactive).
With `CCOc1ccc(CCNC(=O)CCCn2c(=O)c3cccn3c3cccnc32)cc1OCC` the figure was 1880 nM; with `CCOc1ccc(CCNC(=O)CN2C(=O)NC3(CCCC3)C2=O)cc1OCC`, 1070 nM.
For `CCOc1ccc(CN(C)C(=O)CNC(=O)c2ccc(Br)o2)cc1OC`, the IC50 is 3880 nM.
For the molecule `Cc1ccc(-n2nc3c(=O)n(C(C)C(=O)NCCc4cccs4)nc(C)c3c2C)cc1` (stereo not drawn), the IC50 is 3220 nM.
Take `Cc1ccc(CNC(=O)CCCc2c[nH]c3ccccc23)cc1`: the IC50 is 11200 nM (inactive).
Consider `Cc1ccc(-n2nc3c(=O)n(C(C)C(=O)NCCC4=CCCCC4)nc(C)c3c2C)cc1` (stereo not drawn), for which the half-maximal inhibitory concentration (IC50) is 3870 nM.
With `Cc1ccc(-c2c(C)nn3c(N4CCOCC4)cc(C)nc23)cc1` the figure was 633 nM; with `CCOc1ccc(CCNC(=O)COc2cc(=O)n(C)c3ccccc23)cc1OCC`, 3950 nM; with `CCOc1ccc(C(=O)OCC(=O)Nc2nc(OC)cc(OC)n2)cc1OCC`, 1120 nM.
For `CCOc1ccc(CCNC(=O)CCOc2cc(C)ccc2C)cc1OCC` the value was under 500 nM.
